Measurements taken from ChEMBL document CHEMBL4118273, “Design, Synthesis, and Biological Evaluation of Pyrimido[4,5- d]pyrimidine-2,4(1 H,3 H)-diones as Potent and Selective Epidermal Growth Factor Receptor (EGFR) Inhibitors against L858R/T790M Resistance Mutation” (J Med Chem, 2018).
Converted amounts (≈) assume the structure as drawn.

What was measured:
NCI-H1975 [1] = experiment: Antiproliferative activity against human NCI-H1975 cells harboring EGFR L858R/T790M double mutant after 72 hrs by SRB assay; assay type: functional, cell-based; conditions: NCI-H1975, 72 h
Procedure, shortened: (§1)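 Cell growth inhibition measured by sulforhodamine B colorimetric assay in H1975 (EGFR L858R/T790M) and A431 (overexpressed wild-type EGFR) cells; IC50 values are means ± SD of at least three independent determinations. Selectivity is taken as the A431:H1975 IC50 ratio.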

Homo sapiens = organism: Homo sapiens; experiment: Selectivity index, ratio of IC50 for human A431 cells harboring wild type EGFR to IC50 for human NCI-H1975 cells harboring EGFR L858R/T790M double mutant; procedure, shortened: as §1
[2] = Aqueous solubility in pH 7.4 PBS buffer by UV-Visible spectrophotometric method; assay type: physicochemical
Procedure, shortened: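 Solubility determined in 0.1 M PBS, pH 7.4, by UV-visible spectrophotometry.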

[3] = target: Epidermal growth factor receptor (Homo sapiens, UniProt P00533); experiment: Inhibition of wild type EGFR phosphorylation in EGF-stimulated human A431 cells up to 1000 nM by Western blot method
Epidermal growth factor receptor, sequence (P00533 whole entry): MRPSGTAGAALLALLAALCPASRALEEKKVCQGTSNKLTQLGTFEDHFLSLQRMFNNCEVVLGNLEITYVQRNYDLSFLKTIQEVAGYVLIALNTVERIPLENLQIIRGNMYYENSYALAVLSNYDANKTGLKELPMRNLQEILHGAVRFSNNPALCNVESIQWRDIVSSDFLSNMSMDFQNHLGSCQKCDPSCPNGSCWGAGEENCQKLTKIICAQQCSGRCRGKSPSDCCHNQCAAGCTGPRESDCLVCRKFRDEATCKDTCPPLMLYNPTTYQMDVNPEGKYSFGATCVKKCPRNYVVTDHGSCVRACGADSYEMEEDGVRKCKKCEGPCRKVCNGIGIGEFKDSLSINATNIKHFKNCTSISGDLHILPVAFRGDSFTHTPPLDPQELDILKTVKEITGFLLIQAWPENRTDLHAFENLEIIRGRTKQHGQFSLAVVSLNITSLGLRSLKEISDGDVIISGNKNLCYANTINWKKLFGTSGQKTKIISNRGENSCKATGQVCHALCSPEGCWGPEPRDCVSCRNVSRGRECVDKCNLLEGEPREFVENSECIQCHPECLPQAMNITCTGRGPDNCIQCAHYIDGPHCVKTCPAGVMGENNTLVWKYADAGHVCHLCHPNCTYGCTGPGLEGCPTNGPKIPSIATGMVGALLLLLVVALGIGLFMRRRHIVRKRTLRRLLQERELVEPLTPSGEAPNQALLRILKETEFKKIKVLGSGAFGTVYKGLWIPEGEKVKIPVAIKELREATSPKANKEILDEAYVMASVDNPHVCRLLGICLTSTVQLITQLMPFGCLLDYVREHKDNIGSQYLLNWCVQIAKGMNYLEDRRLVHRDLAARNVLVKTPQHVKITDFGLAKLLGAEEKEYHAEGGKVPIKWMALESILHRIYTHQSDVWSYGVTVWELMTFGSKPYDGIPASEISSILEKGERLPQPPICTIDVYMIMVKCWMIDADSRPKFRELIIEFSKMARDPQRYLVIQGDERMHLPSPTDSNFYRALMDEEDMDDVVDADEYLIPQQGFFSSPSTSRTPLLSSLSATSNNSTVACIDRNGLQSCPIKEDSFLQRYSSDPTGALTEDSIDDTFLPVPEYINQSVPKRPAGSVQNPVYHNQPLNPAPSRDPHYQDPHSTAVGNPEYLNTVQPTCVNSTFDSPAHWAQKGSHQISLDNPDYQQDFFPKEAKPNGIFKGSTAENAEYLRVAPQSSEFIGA
Procedure, shortened: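 A431 cells lysed in Tris-HCl pH 6.8 buffer with DTT, SDS and glycerol; equal protein amounts resolved on 8% SDS-PAGE, transferred to nitrocellulose and probed for p-EGFR (Y1068), total EGFR, p-AKT (Ser473), total AKT and GAPDH.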

Cytochrome P450 2C9 = Cytochrome P450 2C9 (Homo sapiens, UniProt P11712); experiment: Inhibition of human CYP2C9 (unknown origin); assay type: ADME
Cytochrome P450 2C9, sequence (P11712 whole entry): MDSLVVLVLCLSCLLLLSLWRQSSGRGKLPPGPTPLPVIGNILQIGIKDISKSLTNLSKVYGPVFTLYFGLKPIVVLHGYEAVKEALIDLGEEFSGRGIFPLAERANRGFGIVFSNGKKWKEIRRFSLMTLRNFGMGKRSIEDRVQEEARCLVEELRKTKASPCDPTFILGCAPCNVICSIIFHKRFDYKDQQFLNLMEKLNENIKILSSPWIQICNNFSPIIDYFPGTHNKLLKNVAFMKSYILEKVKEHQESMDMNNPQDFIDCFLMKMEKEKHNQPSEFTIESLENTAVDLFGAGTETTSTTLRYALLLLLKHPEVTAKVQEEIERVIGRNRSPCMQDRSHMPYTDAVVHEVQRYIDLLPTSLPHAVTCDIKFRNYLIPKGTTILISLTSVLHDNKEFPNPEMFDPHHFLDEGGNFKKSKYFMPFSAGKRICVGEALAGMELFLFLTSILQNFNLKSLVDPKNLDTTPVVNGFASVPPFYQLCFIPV

Cytochrome P450 2C19 = Cytochrome P450 2C19 (Homo sapiens, UniProt P33261); experiment: Inhibition of human CYP2C19 (unknown origin); assay type: ADME
Cytochrome P450 2C19, sequence (P33261 whole entry): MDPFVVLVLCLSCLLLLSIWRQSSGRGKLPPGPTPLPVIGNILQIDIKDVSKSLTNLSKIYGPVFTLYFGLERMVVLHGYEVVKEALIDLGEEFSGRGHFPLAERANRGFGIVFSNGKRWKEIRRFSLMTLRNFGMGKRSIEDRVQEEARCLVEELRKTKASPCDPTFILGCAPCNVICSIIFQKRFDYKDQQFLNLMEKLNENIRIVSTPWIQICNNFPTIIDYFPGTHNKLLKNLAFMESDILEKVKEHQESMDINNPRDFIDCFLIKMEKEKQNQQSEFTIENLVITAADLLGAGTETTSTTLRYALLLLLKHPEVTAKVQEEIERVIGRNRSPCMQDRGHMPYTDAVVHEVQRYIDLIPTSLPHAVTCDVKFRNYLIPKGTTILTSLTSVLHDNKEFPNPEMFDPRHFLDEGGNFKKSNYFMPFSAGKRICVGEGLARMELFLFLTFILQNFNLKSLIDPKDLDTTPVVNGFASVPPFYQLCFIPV

[4] = Cmax in ICR mouse at 1 mg/kg, iv by LC-MS/MS analysis; assay type: ADME, organism-based; set-up: dose 1 mg/kg, route intravenous; conditions: in vivo
[5] = Apparent volume of distribution in ICR mouse at 1 mg/kg, iv by LC-MS/MS analysis; assay type: ADME, organism-based; conditions: in vivo, read-out: Vz
[6] = Half life in ICR mouse at 10 mg/kg, po by LC-MS/MS analysis; assay type: ADME, organism-based; conditions: in vivo
[7] = Tmax in ICR mouse at 10 mg/kg, po by LC-MS/MS analysis; assay type: ADME, organism-based; conditions: in vivo
[8] = AUC (0 to infinity) in ICR mouse at 10 mg/kg, po by LC-MS/MS analysis; assay type: ADME, organism-based; set-up: dose 10 mg/kg, route oral, time infinity; conditions: in vivo
[9] = Oral bioavailability in ICR mouse at 10 mg/kg by LC-MS/MS analysis; assay type: ADME, organism-based; conditions: in vivo
NCI-H1975 [10] = experiment: Antitumor activity against human NCI-H1975 cells xenografted in Balb/c mouse assessed as tumor growth inhibition at 50 mg/kg/day, po once daily for 14 days measured every 2 to 3 days during compound dosing relative to control; assay type: functional; conditions: read-out: TGI
Procedure, shortened: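 BALB/c mice, 4–6 weeks old, implanted subcutaneously in the right flank with about 2 × 10^6 H1975 or A431 cells grown in RPMI-1640 with 10% FBS. At 200–400 mm3 tumors, mice were randomized (six/group) and dosed orally once daily with vehicle or inhibitor for 14 days. Caliper volumes, V = L×W²/2, were taken every 2–3 days; means ± SEM, Student's t test vs vehicle.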

Mus musculus = experiment: Toxicity in Balb/c mouse xenografted with human A431 cells assessed as body weight loss at 50 mg/kg/day, po once daily for 14 days measured every 2 to 3 days during compound dosing; assay type: organism-based; conditions: in vivo
Procedure, shortened: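 A431 or H1975 cells were grown in RPMI-1640 with 10% FBS, and about 2 × 10^6 cells were implanted subcutaneously in the right flank of 4–6-week-old BALB/c mice. At 200–400 mm³, mice were randomized to vehicle or treated groups (n = 6). Dosing was oral, once daily, for 14 days. Body weights were recorded every 2–3 days.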

Compound: C=CC(=O)Nc1cccc(-n2c(=O)n(C(C)C)c(=O)c3cnc(Nc4ccc(N5CCN(C)CC5)cc4OC)nc32)c1
- IC50 (NCI-H1975 [1]): 0.044 µM
- Ratio IC50 (Homo sapiens): 36
- solubility [2]: 262 µg/mL (≈ 459 µM)
- inhibition (INH) [3]: Not Active
- IC50 (Cytochrome P450 2C9): > 50 µM
- IC50 (Cytochrome P450 2C19): > 50 µM
- Cmax [4]: 311 ng/mL
- Vd [5]: 4.53 L/kg
- half-life [6]: 1.1 h
- Tmax [7]: 2 h
- AUC(0-inf) [8]: 658 ng·h/mL
- bioavailability [9]: 35%
- inhibition in vivo at 50 mg/kg/day (NCI-H1975 [10]): 73%
- Activity (Mus musculus): Non-Toxic
